Assay results from ChEMBL document CHEMBL4373711, “Development of 3,5-Dinitrophenyl-Containing 1,2,4-Triazoles and Their Trifluoromethyl Analogues as Highly Efficient Antitubercular Agents Inhibiting Decaprenylphosphoryl-β-d-ribofuranose 2'-Oxidase” (J Med Chem, 2019).
Values after ≈ are worked out from the molar mass of the structure shown. Active and inactive are the calls of the source. The calls are words filed in the database; no cut-off is given here.

What was measured:
[1] = test system: Mycobacterium tuberculosis; test: Antimycobacterial activity against Mycobacterium tuberculosis H37Rv CNCTC My 331/88 after 14 days; assay type: functional; conditions: H37Rv CNCTC My 331/88, 336 h
Method in brief: (§1)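 M. tuberculosis strains (H37Rv and clinical MDR/XDR isolates) tested by microdilution in Šula's semisynthetic medium. Compounds were dissolved in DMSO and tested at 32 to 0.03 µM in twofold steps. Inoculum was a 1.0 McFarland suspension diluted 10-3. Plates were incubated at 37 °C and read at 14 and 21 days.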

[2] = test system: Mycobacterium tuberculosis; test: Antimycobacterial activity against Mycobacterium tuberculosis H37Rv CNCTC My 331/88 after 21 days; assay type: functional; conditions: H37Rv CNCTC My 331/88, 504 h; method in brief: as §1
Mycobacterium avium [3] = test: Antimycobacterial activity against Mycobacterium avium CNCTC My 330/88 after 14 days; assay type: functional; conditions: CNCTC My 330/88, 336 h
Method in brief: (§2)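 M. avium was tested by microdilution in Šula's semisynthetic medium, with compounds dissolved in DMSO and serially diluted from 1000 down to 1. Inoculum was a 1.0 McFarland suspension diluted 10-5. Plates were incubated at 37 °C and read at 14 and 21 days. […] Isoniazid and rifampicin served as standards.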

Mycobacterium avium [4] = test: Antimycobacterial activity against Mycobacterium avium CNCTC My 330/88 after 21 days; assay type: functional; conditions: CNCTC My 330/88, 504 h; method in brief: as §2
Mycobacterium kansasii [5] = test: Antimycobacterial activity against Mycobacterium kansasii CNCTC My 235/80 after 7 days; assay type: functional; conditions: CNCTC My 235/80, 168 h
Method in brief: (§3)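 Microdilution in Šula's semisynthetic medium; compounds in DMSO at 32–0.03 µM. Inoculum from 1.0 McFarland suspension diluted 10-4. […] Isoniazid and rifampicin as reference drugs.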

Mycobacterium kansasii [6] = test: Antimycobacterial activity against Mycobacterium kansasii CNCTC My 235/80 after 14 days; assay type: functional; conditions: CNCTC My 235/80, 336 h; method in brief: as §3
Mycobacterium kansasii [7] = test: Antimycobacterial activity against Mycobacterium kansasii CNCTC My 235/80 after 21 days; assay type: functional; conditions: CNCTC My 235/80, 504 h; method in brief: as §3
Mycobacterium kansasii [8] = test: Antimycobacterial activity against Mycobacterium kansasii 6509/96 after 7 days; assay type: functional; conditions: 6509/96, 168 h; method in brief: as §3
Mycobacterium kansasii [9] = test: Antimycobacterial activity against Mycobacterium kansasii 6509/96 after 14 days; assay type: functional; conditions: 6509/96, 336 h; method in brief: as §3
Mycobacterium kansasii [10] = test: Antimycobacterial activity against Mycobacterium kansasii 6509/96 after 21 days; assay type: functional; conditions: 6509/96, 504 h; method in brief: as §3
Staphylococcus aureus [11] = test: Antibacterial activity against Staphylococcus aureus subsp. aureus ATCC 29213 CCM 4223 at highest concentration measured after 24 to 48 hrs by alamar blue dye based broth microdilution assay; assay type: functional, organism-based
Staphylococcus aureus [12] = test: Antibacterial activity against methicillin-resistant Staphylococcus aureus subsp. aureus ATCC 43300 CCM 4750 at highest concentration measured after 24 to 48 hrs by alamar blue dye based broth microdilution assay; assay type: functional, organism-based
[13] = test system: Staphylococcus epidermidis; test: Antibacterial activity against Staphylococcus epidermidis at highest concentration measured after 24 to 48 hrs by alamar blue dye based broth microdilution assay; assay type: functional, organism-based
Enterococcus faecalis = test: Antibacterial activity against Enterococcus faecalis ATCC 29212 CCM 4224 at highest concentration measured after 24 to 48 hrs by alamar blue dye based broth microdilution assay; assay type: functional, organism-based
Escherichia coli = test: Antibacterial activity against Escherichia coli ATCC 25922 CCM 3954 at highest concentration measured after 24 to 48 hrs by alamar blue dye based broth microdilution assay; assay type: functional, organism-based
Klebsiella pneumoniae = test: Antibacterial activity against Klebsiella pneumoniae at highest concentration measured after 24 to 48 hrs by alamar blue dye based broth microdilution assay; assay type: functional, organism-based
Serratia marcescens = test: Antibacterial activity against Serratia marcescens at highest concentration measured after 24 to 48 hrs by alamar blue dye based broth microdilution assay; assay type: functional, organism-based
Pseudomonas aeruginosa = test: Antibacterial activity against Pseudomonas aeruginosa ATCC 27853 CCM 3955 at highest concentration measured after 24 to 48 hrs by alamar blue dye based broth microdilution assay; assay type: functional, organism-based
Candida albicans = test: Antifungal activity against Candida albicans ATCC 24433 CCM 8320 at highest concentration measured after 24 to 48 hrs by alamar blue dye based broth microdilution assay; assay type: functional, organism-based
Pichia kudriavzevii = test: Antifungal activity against Candida krusei ATCC 6258 CCM8271 at highest concentration measured after 24 to 48 hrs by alamar blue dye based broth microdilution assay; assay type: functional, organism-based
Candida parapsilosis = test: Antifungal activity against Candida parapsilosis ATCC 22019 CCM 8260 at highest concentration measured after 24 to 48 hrs by alamar blue dye based broth microdilution assay; assay type: functional, organism-based
Candida tropicalis = test: Antifungal activity against Candida tropicalis ATCC 750 CCM 8264 at highest concentration measured after 24 to 48 hrs by alamar blue dye based broth microdilution assay; assay type: functional, organism-based
Aspergillus fumigatus = test: Antifungal activity against Aspergillus fumigatus ATCC 204305 at highest concentration measured after 24 to 48 hrs by alamar blue dye based broth microdilution assay; assay type: functional, organism-based
Aspergillus flavus = test: Antifungal activity against Aspergillus flavus CCM 8363 at highest concentration measured after 24 to 48 hrs by alamar blue dye based broth microdilution assay; assay type: functional, organism-based
Lichtheimia corymbifera = test: Antifungal activity against Lichtheimia corymbifera CCM 8077 at highest concentration measured after 24 to 48 hrs by alamar blue dye based broth microdilution assay; assay type: functional, organism-based
[14] = test system: Trichophyton interdigitale; test: Antifungal activity against Trichophyton interdigitale ATCC 9533 CCM 8377 at highest concentration measured after 72 to 120 hrs by alamar blue dye based broth microdilution assay; assay type: functional

Compound | MIC99 [1] [µM] | MIC99 [2] [µM] | MIC99 (Mycobacterium avium [3]) [µM] | MIC99 (Mycobacterium avium [4]) [µM] | MIC99 (Mycobacterium kansasii [5]) [µM] | MIC99 (Mycobacterium kansasii [6]) [µM] | MIC99 (Mycobacterium kansasii [7]) [µM] | MIC99 (Mycobacterium kansasii [8]) [µM] | MIC99 (Mycobacterium kansasii [9]) [µM] | MIC99 (Mycobacterium kansasii [10]) [µM] | also measured
O=C(NNC(=S)NCc1ccccc1)c1cc([N+](=O)[O-])cc([N+](=O)[O-])c1 | 8 (≈ 3 µg/mL) | 8 (≈ 3 µg/mL) | 62 (≈ 23.3 µg/mL) | 62 (≈ 23.3 µg/mL) | 32 (≈ 12 µg/mL) | 32 (≈ 12 µg/mL) | 32 (≈ 12 µg/mL) | 16 (≈ 6.01 µg/mL) | 16 (≈ 6.01 µg/mL) | 16 (≈ 6.01 µg/mL) | 
O=[N+]([O-])c1cc(CSc2nnc(-c3ccccc3)n2-c2ccccc2)cc([N+](=O)[O-])c1 | 4 (≈ 1.73 µg/mL) | 4 (≈ 1.73 µg/mL) | > 1000 | > 1000 | 2 (≈ 0.867 µg/mL) | 4 (≈ 1.73 µg/mL) | 8 (≈ 3.47 µg/mL) | 2 (≈ 0.867 µg/mL) | 4 (≈ 1.73 µg/mL) | 8 (≈ 3.47 µg/mL) | 
Cc1ccc(-c2nnc(SCc3cc([N+](=O)[O-])cc(C(F)(F)F)c3)n2Cc2ccccc2)cc1 | > 32 | > 32 | 250 (≈ 121 µg/mL) | 250 (≈ 121 µg/mL) | > 32 | > 32 | > 32 | > 32 | > 32 | > 32 | 
O=[N+]([O-])c1cc(CSc2nnc(-c3ccccc3)n2Cc2ccccc2)cc(C(F)(F)F)c1 | 16 (≈ 7.53 µg/mL) | 32 (≈ 15.1 µg/mL) | 250 (≈ 118 µg/mL) | 250 (≈ 118 µg/mL) | > 32 | > 32 | > 32 | > 32 | > 32 | > 32 | Activity (Staphylococcus aureus [11]): inactive; Activity (Staphylococcus aureus [12]): inactive; Activity [13]: inactive; Activity (Enterococcus faecalis): inactive; Activity (Escherichia coli): inactive; Activity (Klebsiella pneumoniae): inactive; Activity (Serratia marcescens): inactive; Activity (Pseudomonas aeruginosa): inactive; Activity (Candida albicans): inactive; Activity (Pichia kudriavzevii): inactive; Activity (Candida parapsilosis): inactive; Activity (Candida tropicalis): inactive; Activity (Aspergillus fumigatus): inactive; Activity (Aspergillus flavus): inactive; Activity (Lichtheimia corymbifera): inactive; Activity [14]: inactive
CCNC(=S)NNC(=O)c1cc([N+](=O)[O-])cc([N+](=O)[O-])c1 | > 32 | > 32 | 1000 (≈ 313 µg/mL) | 1000 (≈ 313 µg/mL) | > 32 | > 32 | > 32 | > 32 | > 32 | > 32 | 
O=[N+]([O-])c1cc(CSc2nnc(-c3ccccc3)n2Cc2ccc(Br)cc2)cc([N+](=O)[O-])c1 | 2 (≈ 1.05 µg/mL) | 2 (≈ 1.05 µg/mL) | 250 (≈ 132 µg/mL) | 250 (≈ 132 µg/mL) | 2 (≈ 1.05 µg/mL) | 4 (≈ 2.11 µg/mL) | 4 (≈ 2.11 µg/mL) | 2 (≈ 1.05 µg/mL) | 4 (≈ 2.11 µg/mL) | 4 (≈ 2.11 µg/mL) | 
O=[N+]([O-])c1cc(Cn2c(SCc3ccc(Cl)cc3)nnc2-c2ccccc2)cc([N+](=O)[O-])c1 | 8 (≈ 3.86 µg/mL) | 16 (≈ 7.71 µg/mL) | 250 (≈ 120 µg/mL) | 250 (≈ 120 µg/mL) | 4 (≈ 1.93 µg/mL) | 8 (≈ 3.86 µg/mL) | 16 (≈ 7.71 µg/mL) | 16 (≈ 7.71 µg/mL) | 32 (≈ 15.4 µg/mL) | 32 (≈ 15.4 µg/mL) | 
O=[N+]([O-])c1cc(CSc2nnc(CCCCCO)n2Cc2ccccc2)cc([N+](=O)[O-])c1 | 16 (≈ 7.32 µg/mL) | 32 (≈ 14.6 µg/mL) | > 1000 | > 1000 | 8 (≈ 3.66 µg/mL) | 16 (≈ 7.32 µg/mL) | 32 (≈ 14.6 µg/mL) | 16 (≈ 7.32 µg/mL) | 32 (≈ 14.6 µg/mL) | 32 (≈ 14.6 µg/mL) | 
NNC(=O)c1ccncc1 [ISONIAZID] |  |  | > 250 | > 250 | > 250 | > 250 | > 250 | 2 (≈ 0.274 µg/mL) | 4 (≈ 0.549 µg/mL) | 4 (≈ 0.549 µg/mL) | 
